Series [1] has as its target Human immunodeficiency virus type 1 reverse transcriptase (Human immunodeficiency virus 1, UniProt Q72547). The series is described as follows: Inhibition of HIV1 reverse transcriptase p66/p51. The conditions noted are these: read-out: IC50.
For series [2], the target named is Human immunodeficiency virus type 1 reverse transcriptase (Human immunodeficiency virus 1, UniProt Q72547, K103N). The series is described as follows: Inhibition of HIV1 reverse transcriptase p66/p51 K103N mutant. The conditions noted are these: read-out: IC50. The method, boiled down:
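Substrate was 0.5 µg poly(rA)/oligo(dT) 10:1 (0.3 µM 3′-OH ends) with 10 µM [³H]dTTP, at 37 °C. Acid-precipitable radioactivity was counted on GF/C filters after TCA washes.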

The nature of series [3]: Cytotoxicity against human HEL cells assessed as drug level causing microscopically detectable alteration of normal cell morphology after 3 days. The class given is cell-based.
The test system of a further series is Human alphaherpesvirus 2. The series is described as follows: Antiviral activity against HSV2 G in human HEL cells assessed as protection against virus-induced cytopathicity. The class given is functional, organism-based. The following applies: Human alphaherpesvirus 2, strain G. The method, boiled down: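 Confluent cell monolayers inoculated with 100 CCID₅₀ virus. After 1-2 h adsorption, residual virus removed and cultures incubated with varying compound concentrations. Cytopathicity scored once it reached completion in untreated infected controls. EC₅₀ = dose reducing virus-induced cytopathogenicity by 50%.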
A general note: Protection from cytopathic effect is a common read-out in antiviral testing.

For the next series, the system named is Vaccinia virus. Kind of series: Antiviral activity against Vaccinia virus Lederle in human HEL cells assessed as protection against virus-induced cytopathicity. It counts as functional, organism-based. The conditions noted are these: Orthopoxvirus vaccinia.
Series [4] concerns Vesicular stomatitis virus. Kind of series: Antiviral activity against VSV in human HEL cells assessed as protection against virus-induced cytopathicity. The class given is functional, organism-based.
A short description of series [5]: Cytotoxicity against feline CRFK cells by MTS assay. It counts as cell-based, Felis catus. The conditions noted are these: cat.
Another series deals with Feline coronavirus. Kind of series: Antiviral activity against Feline coronavirus in feline […] cells assessed as inhibition of virus-induced cytopathicity. The class given is functional, organism-based. The following applies: Alphacoronavirus 1.
For another series, the system named is Felid alphaherpesvirus 1. The series is described as follows: Antiviral activity against Feline herpesvirus in feline […] cells assessed as inhibition of virus-induced cytopathicity. It counts as functional, organism-based.
Series [6] is described as follows: Cytotoxicity against MDCK cells assessed as drug level causing microscopically detectable alteration of normal cell morphology. The following applies: dog. It counts as cell-based, Canis lupus familiaris.
Series [7] in a line: Cytotoxicity against MDCK cells by MTS assay. The class given is cell-based, Canis lupus familiaris. The conditions noted are these: dog. In general terms: Formazan colour is commonly taken as a measure of viable cells.
Series [8] relates to Influenza A virus. Kind of series: Antiviral activity against influenza H1N1 virus in MDCK cells assessed as reduction of virus-induced cytopathicity by visual cytopathic effect scoring method. The class given is functional, organism-based.
Series [9] relates to Influenza A virus. The series is described as follows: Antiviral activity against influenza H1N1 virus in MDCK cells assessed as reduction of virus-induced cytopathicity by MTS method. It counts as functional, organism-based. The following applies: Influenza A virus, H1N1, MDCK.
Series [10] concerns Influenza A virus H3N2. Kind of series: Antiviral activity against influenza H3N2 virus in MDCK cells assessed as reduction of virus-induced cytopathicity by visual cytopathic effect scoring method. It counts as functional, organism-based.
The test system of series [11] is Influenza A virus H3N2. Kind of series: Antiviral activity against influenza H3N2 virus in MDCK cells assessed as reduction of virus-induced cytopathicity by MTS method. The class given is functional, organism-based.
The subject of series [12] is Influenza B virus. The series is described as follows: Antiviral activity against influenza B virus in MDCK cells assessed as reduction of virus-induced cytopathicity by visual cytopathic effect scoring method. It counts as functional, organism-based.
Series [13] deals with Influenza B virus. The series is described as follows: Antiviral activity against influenza B virus in MDCK cells assessed as reduction of virus-induced cytopathicity by MTS method. It counts as functional, organism-based.
The test system of the next series is Human alphaherpesvirus 1. The series is described as follows: Antiviral activity against HSV1 KOS in human HEL cells assessed as protection against virus-induced cytopathicity. It counts as functional, organism-based. The conditions noted are these: Human alphaherpesvirus 1, KOS.

This is an account of results in ChEMBL document CHEMBL1153955, “Indolylarylsulfones bearing natural and unnatural amino acids. Discovery of potent inhibitors of HIV-1 non-nucleoside wild type and resistant mutant strains reverse transcriptase and coxsackie B4 virus” (J Med Chem, 2009).

Where only a bound is given, the exact number is not on record here.

What is called IC50 is the midpoint of a concentration-inhibition curve. The term EC50 denotes the concentration giving half of the maximal effect. By CC50 is commonly meant the concentration that lowers cell viability or growth by half. A high value points to lower toxicity to the cells.

`Cc1cc(C)cc(S(=O)(=O)c2c(C(=O)N[C@@H](C)C(N)=O)[nH]c3ccc(Br)cc23)c1`: the IC50 in [1] was 0.013 µM; in [2], 1.5 µM.
With `Cc1cc(C)cc(S(=O)(=O)c2c(C(=O)N[C@@H](C)C(N)=O)[nH]c3ccc(Cl)cc23)c1`, the IC50 in series [1] was found to be 0.026 µM; in [2], 1.01 µM.
For `Nc1nc2c(ncn2COC(CO)CO)c(=O)[nH]1` [GANCICLOVIR], in [3], the MCC at 72 h is above 100 µM. Also, the EC50 is 0.2 µM in the series with Human alphaherpesvirus 2; above 100 µM in the series on Vaccinia virus; above 100 µM in series [4]; above 100 µM with Feline coronavirus; 1.2 µM in the series on Felid alphaherpesvirus 1. In [5], this compound yielded a CC50 above 100 µM.
In the case of `CC(N)C12CC3CC(CC(C3)C1)C2` (centres undefined) [RIMANTADINE], the MCC in series [6] is above 100 µM. For the same compound, the CC50 in series [7] was above 100 µM. For the same compound, the EC50 was 45 µM in the series on Influenza A virus [8]; 33.2 µM in the series on Influenza A virus [9]; above 100 µM in the series with Influenza A virus H3N2 [10]; above 100 µM in the series on Influenza A virus H3N2 [11]; above 100 µM in the series on Influenza B virus [12]; above 100 µM in the series on Influenza B virus [13].
Consider `Cc1cc(C)cc(S(=O)(=O)c2c(C(=O)N[C@@H](C)CC(N)=O)[nH]c3ccc(Cl)cc23)c1`, for which the concentration for half-maximal inhibition (IC50) in series [1] was determined as 0.315 µM; in series [2], 1.34 µM.
Consider `NC12CC3CC(CC(C3)C1)C2` [AMANTADINE], for which, in [6], the MCC is above 100 µM. This compound displayed a CC50 in series [7] above 100 µM. Also, the concentration for a half-maximal effect (EC50) in the series on Influenza A virus [8] is above 100 µM; with Influenza A virus [9] it was above 100 µM; in the series on Influenza A virus H3N2 [10], 100 µM; in the series on Influenza A virus H3N2 [11], 75.3 µM; in the series with Influenza B virus [12], above 100 µM; in the series on Influenza B virus [13], above 100 µM.
As for `O=c1[nH]c(=O)n([C@H]2C[C@H](O)[C@@H](CO)O2)cc1/C=C/Br` [BRIVUDINE], the MCC at 72 h in series [3] is above 250 µM. The EC50 is 0.02 µM with Human alphaherpesvirus 1, 29 µM in the series on Human alphaherpesvirus 2, 4 µM in the series with Vaccinia virus and above 250 µM in series [4].
